Results on ten molecules are retold here after publication PMC10798254 (Indian Journal of Nuclear Medicine : IJNM : The Official …, 2023).

Data set [1] is described as follows: RCP of 68Ga-FAPI over time by TLC and HPLC. The format is physicochemical. Put shortly:
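Radiolabelled yield and RCP of the product were assessed by gradient HPLC and by TLC, using 0.1M sodium citrate and 50% acetonitrile as solvents. Physical appearance, pH and colour were also checked.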

Data set [2] in a line: Stability of 68Ga-FAPI till 4 hrs by ITLC. The format is physicochemical.
A short description of data set [3]: In-vitro stability of 99mTc-glibenclamide. Particulars: solution in PEG 400, ethanol, DMSO stored at 2-8 C, without lyophilization. The format is physicochemical.
For data set [4], the system named is Serum TSH. The following applies: ref the guidelines; cited from earlier work.
The subject of data set [5] is Serum TSH. Description: Levothyroxine dose for TSH suppression in thyroid cancer. The data set is classed as in vivo, Indian thyroid cancer patients. Put shortly: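 Follow-up visits of treated thyroid cancer outpatients were evaluated prospectively, recording age, sex, weight, initial ATA risk category, serum TSH and prescribed levothyroxine. Visits with suppressed TSH were selected and dose per kg body weight calculated. Mean, median, range and lowest dose/kg were derived.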

The subject of data set [6] is QG56 (wild-type EGFR). The data set is described as follows: Methylene blue IC50 assay. The format is cell-based. Particulars: Homo sapiens, QG-56.
The test system of data set [7] is NCI-H3255. The data set is described as follows: Methylene blue IC50 assay. The data set is classed as cell-based. Particulars: Homo sapiens.
Data set [8] relates to HCC827. The data set is described as follows: Methylene blue IC50 assay. The data set is classed as cell-based. Particulars: Homo sapiens.
Data set [9] has as its system NCI-H1975. Description: Methylene blue IC50 assay. The data set is classed as cell-based. Particulars: Homo sapiens.
The test system of data set [10] is kidney. The data set is described as follows: Effect of probenecid on renal uptake of 68Ga-DOTATATE and 68Ga-PSMA11. The data set is classed as in vivo, Wistar rats. Particulars: control versus experimental groups.
In data set [11] the test system is papillary thyroid carcinoma. Description: Empirical radioiodine therapy in papillary thyroid carcinoma. The data set is classed as in vivo, patients. Particulars: of 100. Put shortly:
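100 papillary thyroid carcinoma patients received 1–3 empirical radioiodine ablations and were followed from 6 months to 12 years. Histologies were classical, follicular, oncocytic, tall cell and microcarcinoma. Disease status was judged from serum thyroglobulin trend during follow-up.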

The subject of data set [12] is peripheral blood lymphocytes. The data set is described as follows: Cytokinesis block micronuclei assay after therapeutic 131I. The data set is classed as in vivo, patients. In a few lines: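 Blood was drawn from 18 thyroid cancer patients before and 72 hrs after a single oral therapeutic 131I dose (5.7 ± 2.1 GBq). Nine healthy volunteers served as controls. Samples were run by standard cytokinesis-block micronucleus protocol, scoring MN, NBUDs and NBR per 1000 binucleate PBLs.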

Data set [13] has as its system thyroid remnant. The data set is described as follows: 131I remnant ablation in differentiated thyroid cancer. The data set is classed as in vivo, patients.
In data set [14] the test system is U87. The following applies: temozolomide sensitive line; stated in methods, ref not given; cited from earlier work.
Data set [15] relates to LN18. Particulars: temozolomide resistant line; stated in methods, ref not given; cited from earlier work.
For data set [16], the target named is amyloid-beta (Aβ42) (Homo sapiens, UniProt P05067). Description: Binding to synthetic Aβ42 peptide and molecular modeling. The following applies: compared to monomeric counterparts.
Data set [17] relates to HeLa xenograft. The data set is described as follows: In-vivo biodistribution. Also noted: species or system SCID mice. Particulars: mouse.
For data set [18], the system named is HeLa cells (PDL-1). Description: Cell binding. The data set is classed as cell-based, human. The following applies: plateau after 30 minutes.
Data set [19] concerns the target T1, CXCR4 receptors (Homo sapiens, UniProt P61073). Also noted: species or system patients. Particulars: in vivo.
Data set [20] deals with RGD binding integrins. The data set is classed as in vivo, patients.
The target of data set [21] is T1, CXCR4 receptors. The format is in vivo, patients.

T1 sequence (P61073 whole entry): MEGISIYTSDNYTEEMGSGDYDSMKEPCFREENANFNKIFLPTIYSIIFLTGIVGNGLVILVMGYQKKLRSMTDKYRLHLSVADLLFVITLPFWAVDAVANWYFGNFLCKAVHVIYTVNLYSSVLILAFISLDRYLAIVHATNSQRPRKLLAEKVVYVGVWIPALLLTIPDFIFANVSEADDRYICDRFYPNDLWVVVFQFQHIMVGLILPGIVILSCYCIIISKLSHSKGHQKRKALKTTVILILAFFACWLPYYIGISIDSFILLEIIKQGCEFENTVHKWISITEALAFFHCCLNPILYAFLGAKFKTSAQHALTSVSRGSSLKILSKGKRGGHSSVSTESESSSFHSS
Sequence of amyloid-beta (Aβ42) (P05067 672-713): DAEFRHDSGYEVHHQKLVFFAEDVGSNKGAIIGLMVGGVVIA

As for `N#C[C@@H]1CC(F)(F)CN1C(=O)CNC(=O)c1ccnc2ccc(OCCCN3CCN(C(=O)CN4CCN(CC(=O)[O-])CCN(CC(=O)[O-])CCN(CC(=O)[O-])CC4)CC3)cc12.[68Ga+3]` [68Ga-DOTA-FAPI04], the “RCP by TLC” value in data set [1] (0.1M Na citrate, 30 min) was 98.84±0.7%; in data set [1] (0.1M Na citrate, 1 h) it was 98.27±0.81%; in data set [1] (0.1M Na citrate, 2 h) it was 97.18±1.5%; in data set [1] (50% acetonitrile, 30 min), 98.24±0.86%; in data set [1] (50% acetonitrile, 1 h), 97.84±0.98%; in data set [1] (50% acetonitrile, 2 h), 96.89±1.1%. For the same molecule, the “RCP by HPLC” value in data set [1] (30 min), in data set [1] (1 h) and in data set [1] (2 h) was 100% each time. Besides, in data set [2], the “stability (RCP) at 4 hrs” value came out at 96.31%.

Turning to `COc1ccc(Cl)cc1C(=O)NCCc1ccc(S(=O)(=O)NC(=O)NC2CCCCC2)cc1` [GBD, Glibenclamide], in [3], the “period for which solubilized drug solution was labeled efficiently” value is listed as 2 months.

As for `N[C@@H](Cc1cc(I)c(Oc2cc(I)c(O)c(I)c2)c(I)c1)C(=O)O` [Levothyroxine], the “dose required for long-term TSH suppression” value in [4] was 2.2-2.7 ug/kg body weight. Further, the “patients receiving more than 2ug/kg in excess TSH suppression” value in [5] (14 patients, TSH 0.01-0.09 mIU/L) came out at 44%. Also, in data set [5] (16 patients), the “patients with suppressed TSH values with less than 2ug/kg dose” value is reported as 50%. This molecule displayed a mean suppressive dose in data set [5] (36 patients, 90 follow-ups with suppressed TSH, SD 0.49) of 2.21 ug/kg body weight. In addition, in data set [5] (in vivo), the maximum dose was 3.33 µg/kg and the “minimum dose required to keep the patient in suppression” value was determined as 1.29 µg/kg.

For the molecule `C=CC(=O)Nc1cc(Nc2nccc(-c3cn(C)c4ccccc34)n2)c(OC)cc1N(C)CCN(C)C` [Osimietinib, Osimertinib], the half-maximal inhibitory concentration (IC50) was determined as 1800 nM in data set [6], […] in data set [7], 2 nM in data set [8] and […] in data set [9].

For the molecule `CCCN(CCC)S(=O)(=O)c1ccc(C(=O)O)cc1` [probenecid, Probenecid], the “change in kidney excretion pattern” value in data set [10] is “no significant change”.

For the molecule `[131IH]` [radioiodine], the “progression post empirical therapy” value in [11] is “Fifty-two”. Besides, the “regression of disease (decreasing serum thyroglobulin)” value in data set [11] stood at 38 patients. Also, the “NBUDS /1000 BN PBLs post exposure” value in data set [12] (72 hrs after 5.7 ± 2.1 GBq, Pre 7.4 ± 5.3, n = 18) is 11.9 ± 7.2. Moreover, in [12] (72 hrs after exposure, Pre 5.7 ± 4.4), the “NBR /1000 BN PBLs post exposure” value turned out to be 14.4 ± 8.1. The successful remnant ablation in data set [13] (baseline S Tg <12.3) turned out to be 84.1%; in [13] (baseline S Tg more than 12.3), 21.2%. The “patients with successful ablation in a single dose” value in [13] (of 383, 70.3 ± 33.6 mCi) is on record as 251 patients.

In the case of `Cn1nnc2c(C(N)=O)ncn2c1=O` [temozolomide], the figures for the IC50 in [14] and in [15] were 10000 to 100000 nM and 400000 to 500000 nM, respectively.

Take `CN(CCOc1ccc(C(=O)/C=C/c2ccc(N(C)C)cc2)cc1)CCOc1ccc(C(=O)/C=C/c2ccc(N(C)C)cc2)cc1` [¹¹C-(Chal)2DEA-Me, (2E,2′E)-1,1′-((((methylazanediyl)bis(ethane-2,1-diyl))bis(oxy))bis(4,1-phenylene))bis(3-(4-(dimethylamino)phenyl)prop-2-en-1-one)]: the binding affinity result in data set [16] is “superior binding affinity compared to monomeric counterparts”.

Turning to [^90Y]Y-CHX-A”-DTPA-Atezolizumab, in data set [17], the “retention in the tumor” value turned out to be 5.2 ± 2.5 % ID/gm. Further, the binding with cells in data set [18] is ~ 18 ± 3.5%.

With ^18F-FDG, the “lesions with increased tracer uptake” value in [19] is given as 55 lesions. In [20] (in vivo), this molecule showed an overall sensitivity of 92.86% and an overall specificity of 100%. In addition, the “skeletal metastatic lesions seen” value in data set [20] (of 23) was determined as 78.26%. For the same molecule, the “patients positive for the disease” value in [20] (of 30) stood at 86.66%. In addition, in data set [20] (of 47), the “soft tissue lesions seen” value stood at 100%. Also, the lung lesions seen in data set [20] (of 130) is listed as 90%. The lesions with uptake in [20] (of 200 lesions) was found to be 91%. For the same molecule, the “increase in mean SUVmax, PD” value in data set [21] (n = 3) was found to be 9.8%. In addition, the “percent decrease in mean SUVmax, VGPR” value in data set [21] (n = 6) amounted to 68.8%. Besides, the “percent decrease in mean SUVmax, CR” value in data set [21] (n = 9) is 78.6%. Besides, the “percent decrease in mean SUVmax, PR” value in [21] (n = 12) stood at 43.3%.
